Measured values reported in ChEMBL document CHEMBL3124839, “Polyamine transport inhibitors: design, synthesis, and combination therapies with difluoromethylornithine” (J Med Chem, 2014).
Calls of active or inactive are those of the source. No cut-off for these calls is given here.

Experiments:
[1] = Selectivity ratio of IC50 for polyamine transport-deficient CHO-MG cells to IC50 for CHO cells; type: ADME, cell-based, Cricetulus griseus; settings: chinese hamster, polyamine transport-deficient CHO-MG cells and CHO cells; read-out: Ratio IC50
CHO-MG = assay: Cytotoxicity against polyamine transport-deficient CHO-MG cells assessed as growth inhibition after 48 hrs by MTS assay in presence of aminoguanidine; type: ADME, cell-based; settings: Cricetulus griseus
How it was run: (§1)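 CHO and transport-deficient CHO-MG* cells (CHO-MG* medium with 2 μg/mL L-proline) plated at 10 000 cells/mL and pretreated 24 h with 1 mM aminoguanidine. Compound in PBS added after overnight incubation, then 48 h at 37 °C, 5% CO2. Growth read by MTS formazan absorbance at 490 nm against untreated control.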

CHO = assay: Cytotoxicity against CHO cells assessed as growth inhibition after 48 hrs by MTS assay in presence of aminoguanidine; type: cell-based, Cricetulus griseus; settings: for IC50: Cricetulus griseus, CHO; for IC10: chinese hamster, cho; how it was run: as §1
[2] = Cytotoxicity against human L3.6PL cells assessed as cell viability at 0.1 uM after 48 hrs by MTS assay in presence of aminoguanidine relative to control; type: cell-based; settings: read-out: Activity
How it was run: (§2)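 L3.6pl cells plated at 5000 cells/mL and pretreated 24 h with 250 μM aminoguanidine. Exposed to compound for 48 h at 37 °C. Growth read by MTS absorbance at 490 nm relative to untreated control.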

[3] = Inhibition of polyamine transport system-mediated [3H]-spermidine uptake in DFMO-treated human L3.6PL cells after 48 hrs in presence of spermidine and aminoguanidine
Homo sapiens [4] = species: Homo sapiens; assay: Inhibition of polyamine transport system-mediated [3H]-spermidine uptake in DFMO-treated human L3.6PL cells at IC10 after 48 hrs in presence of aminoguanidine
[5] = Cytotoxicity against human L3.6PL cells assessed as growth inhibition after 48 hrs by MTS assay in presence of aminoguanidine; type: cell-based; settings: for IC50: Homo sapiens, L3.6pl; for IC10: human, l3.6pl
[6] = Competitive inhibition of polyamine transport system-mediated [3H]-spermidine uptake in DFMO-treated human L3.6PL cells after 15 mins by Lineweaver-Burk plot analysis in presence of aminoguanidine
How it was run: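 3H-spermidine uptake in L3.6pl cells in HBSS (with Ca2+/Mg2+) at 37 °C for 15 min, with 3H-Spd fixed at 1 μM and PTI at 0–3 μM. Cells were lysed in 0.1% SDS, counted by scintillation and normalized to BCA protein.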

[7] = Inhibition of polyamine transport system-mediated [3H]-spermidine uptake in DFMO-treated CHO cells after 48 hrs in presence of spermidine and aminoguanidine; settings: Cricetulus griseus
Homo sapiens [8] = species: Homo sapiens; assay: Inhibition of polyamine transport system in DFMO-treated human L3.6PL cells assessed as total polyamine level at 7 uM after 48 hrs by HPLC analysis in presence of spermidine and aminoguanidine relative to control
How it was run: (§3)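 L3.6pl cells (450 000 per 6 mL medium with 10% FBS) pretreated 24 h with 250 μM aminoguanidine, then 48 h at 37 °C with DFMO 8 mM, Spd 1 μM, PTI 7 μM, alone or combined. Acid lysates dansylated with 1,7-diaminoheptane as internal standard and polyamines quantified by HPLC as nmol/mg BCA protein. Growth given relative to untreated control.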

[9] = Cytotoxicity against human L3.6PL cells assessed as growth inhibition after 48 hrs by MTS assay; type: cell-based
[10] = Cytotoxicity against human L3.6PL cells assessed as growth at 7 uM after 48 hrs in presence of spermidine and aminoguanidine relative to control; type: functional; settings: read-out: Activity; how it was run: as §3
Homo sapiens [11] = species: Homo sapiens; assay: Inhibition of polyamine transport system in DFMO-treated human L3.6PL cells assessed as reduction in intracellular putrescine level at 7 uM after 48 hrs by HPLC analysis in presence of spermidine and aminoguanidine; type: cell-based; how it was run: as §3
[12] = Cytotoxicity against human L3.6PL cells assessed as growth at 7 uM after 48 hrs in presence of aminoguanidine relative to control; type: functional; settings: read-out: Activity; how it was run: as §3
Homo sapiens [13] = species: Homo sapiens; assay: Inhibition of polyamine transport system in human L3.6PL cells assessed as total polyamine level at 7 uM after 48 hrs by HPLC analysis in presence of aminoguanidine relative to control; type: cell-based; how it was run: as §3
Homo sapiens [14] = species: Homo sapiens; assay: Inhibition of polyamine transport system in DFMO-treated human L3.6PL cells assessed as reduction in intracellular spermidine level at 7 uM after 48 hrs by HPLC analysis in presence of spermidine and aminoguanidine relative to control; type: cell-based; how it was run: as §3
Homo sapiens [15] = species: Homo sapiens; assay: Inhibition of polyamine transport system in human L3.6PL cells assessed as total polyamine level at 7 uM after 48 hrs by HPLC analysis in presence of spermidine and aminoguanidine relative to control; type: cell-based; how it was run: as §3
Homo sapiens [16] = species: Homo sapiens; assay: Inhibition of polyamine transport system in human L3.6PL cells assessed as reduction in intracellular spermidine level at 7 uM after 48 hrs by HPLC analysis in presence of aminoguanidine relative to control; type: cell-based; how it was run: as §3
Homo sapiens [17] = species: Homo sapiens; assay: Inhibition of polyamine transport system in DFMO-treated human L3.6PL cells assessed as increase in spermine level at 7 uM after 48 hrs by HPLC analysis in presence of spermidine and aminoguanidine relative to control; set-up: scale not given: the % may be the effect or the level left; how it was run: as §3
[18] = Cytotoxicity against DFMO-treated human L3.6PL cells assessed as growth at 7 uM after 48 hrs in presence of spermidine and aminoguanidine relative to control; type: functional; settings: read-out: Activity; how it was run: as §3
Homo sapiens [19] = species: Homo sapiens; assay: Inhibition of polyamine transport system in human L3.6PL cells assessed as reduction in intracellular spermidine level at 7 uM after 48 hrs by HPLC analysis in presence of spermidine and aminoguanidine relative to control; type: cell-based; how it was run: as §3
Homo sapiens [20] = species: Homo sapiens; assay: Inhibition of polyamine transport system-mediated [3H]-spermidine uptake in DFMO-treated human L3.6PL cells after 48 hrs in presence of spermine and aminoguanidine
Homo sapiens [21] = species: Homo sapiens; assay: Inhibition of polyamine transport system-mediated [3H]-spermidine uptake in DFMO-treated human L3.6PL cells after 48 hrs in presence of putrescine and aminoguanidine
[22] = Cytotoxicity against human L3.6PL cells assessed as cell viability at 0.01 uM after 48 hrs by MTS assay in presence of aminoguanidine relative to control; type: cell-based; settings: read-out: Activity; how it was run: as §2
[23] = Homo sapiens, L3.6pl, read-out: EC50

`Cl.NCCCCNCCCCNCc1cccc(CNCCCCNCCCCN)c1` showed a selectivity ratio [1] of 1070, an IC50 (CHO-MG) of 30 µM and an IC50 (CHO) of 0.028 µM. For the same compound, the IC10 (CHO) was 0.01 µM, the viability at 48 h, 0.1 µM [2] was 8% and the EC50 [3] was “Not Active”. The inhibition (Homo sapiens [4]) was “inactive”, the IC50 [5] was 52.2 µM and the IC10 [5] was 0.1 µM.
With `Cl.NCCCCNCCCCNC(=O)c1cc(C(=O)NCCCCNCCCCN)cc(C(=O)NCCCCNCCCCN)c1` the Ki [6] was 0.398 µM, the IC50 (CHO-MG) was > 100 µM and the IC50 (CHO) was > 100 µM. For the same compound, the IC10 (CHO) was > 100 µM, the EC50 [7] was 60 µM and the EC50 [3, 23] was 89.8 µM. For the same compound, the IC50 [5] was > 100 µM and the IC10 [5] was > 100 µM.
Work on `Cl.NCCCCNCCCCNCc1ccc(CNCCCCNCCCCN)cc1` yielded a selectivity ratio [1] of 727, an IC50 (CHO) of 0.027 µM and an IC10 (CHO) of 0.001 µM.
For `Cl.NCCCNCCCCNCCCNC(=O)c1cc(C(=O)NCCCNCCCCNCCCN)cc(C(=O)NCCCNCCCCNCCCN)c1`, the EC50 [3] was “Not Active”, the IC50 [5] was 47.5 µM and the IC10 [5] was 8 µM.
With `CNCCCCNCCCCNCc1cc(CNCCCCNCCCCNC)cc(CNCCCCNCCCCNC)c1.Cl` the Ki [6] was 0.055 µM, the Activity (Homo sapiens [8]) was 19.9 nmol/mg and the IC50 (CHO-MG) was 122 µM. For the same compound, the IC50 [9] was 183 µM, the growth at 7 µM [10] was 88% and the IC50 (CHO) was > 100 µM. For the same compound, the IC10 (CHO) was 10 µM, the inhibition (Homo sapiens [11]) was “Active” and the EC50 [7] was 0.42 µM. The growth at 7 µM [12] was 117%, the Activity (Homo sapiens [13]) was 40.4 nmol/mg and the inhibition (Homo sapiens [14]) was 87%. The Activity (Homo sapiens [15]) was 37.4 nmol/mg, the EC50 [3, 23] was 1.4 µM and the inhibition (Homo sapiens [16]) was 27%. The Activity (Homo sapiens [17]) was 67%, the growth at 7 µM [18] was 70% and the IC50 [5] was > 100 µM. It also gave an IC10 [5] of 10 µM and an inhibition (Homo sapiens [19]) of 33%.
For `Cl.NCCCCNCCCCNCCCCNC(=O)c1cc(C(=O)NCCCCNCCCCNCCCCN)cc(C(=O)NCCCCNCCCCNCCCCN)c1`, the selectivity ratio [1] was 4.3, the IC50 (CHO-MG) was 69.1 µM and the IC50 (CHO) was 16 µM. The IC10 (CHO) was 1 µM, the EC50 [3] was “Not Active” and the inhibition (Homo sapiens [4]) was “inactive”. It also gave an IC50 [5] of 9.7 µM and an IC10 [5] of 1 µM.
In the case of `NCCCCNCCCCNCc1c2ccccc2cc2ccccc12`, the selectivity ratio [1] is reported as 148.
Work on `Cl.NCCCCNCCCCNCc1cc(CNCCCCNCCCCN)cc(CNCCCCNCCCCN)c1` yielded a Ki [6] of 0.036 µM, an IC50 (CHO-MG) of 66.9 µM and an IC50 [9] of 188 µM. For the same compound, the IC50 (CHO) was > 100 µM, the IC10 (CHO) was 10 µM and the EC50 [7] was 0.34 µM. The EC50 [3, 23] was 0.77 µM, the inhibition (Homo sapiens [20]) was “Active” and the IC50 [5] was > 100 µM. The IC10 [5] was 10 µM and the inhibition (Homo sapiens [21]) was “Active”.
In the case of `Cl.NCCCC[C@H](N)C(=O)NCCCNCCCCNCCCN`, the IC10 (CHO) is reported as > 100 µM and the IC10 [5] is reported as > 100 µM.
Compound `Cl.NCCCCNCCCCNCCCCNCc1cccc(CNCCCCNCCCCNCCCCN)c1` has a selectivity ratio [1] of 335, a viability at 48 h, 0.01 µM [22] of 8% and an IC50 (CHO-MG) of 13.4 µM. For the same compound, the IC50 (CHO) was 0.04 µM, the IC10 (CHO) was 0.01 µM and the EC50 [3] was “Not Active”. The inhibition (Homo sapiens [4]) was “inactive”, the IC50 [5] was 7.5 µM and the IC10 [5] was 0.01 µM.
